Test results as given in ChEMBL document CHEMBL4014308, “Amphiphilic Tobramycin-Lysine Conjugates Sensitize Multidrug Resistant Gram-Negative Bacteria to Rifampicin and Minocycline” (J Med Chem, 2017).
≈ marks a conversion by molar mass, not a printed value. Calls of active or inactive are those of the source. No cut-off for these calls is given here.

Experiments:
Format in all cases: functional
Pseudomonas aeruginosa [1] = test: Antibacterial activity against Pseudomonas aeruginosa PAO1 after 18 hrs by microtiter dilution assay
Outline: (§1)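 Broth microdilution following CLSI guidelines. An overnight culture was adjusted to 0.5 McFarland in saline, then diluted 1:50 in Mueller-Hinton broth. This inoculum was added in equal volume to 2-fold serial dilutions of agent in MHB and incubated 18 h at 37 °C. MIC was the lowest concentration with no visible growth.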

Pseudomonas aeruginosa [2] = test: Antibacterial activity against multidrug/extremely drug-resistant/colistin-susceptible Pseudomonas aeruginosa isolate 100036 after 18 hrs by microtiter dilution assay; conditions: isolate 100036, 18 h; outline: as §1
Pseudomonas aeruginosa [3] = test: Antibacterial activity against multidrug/extremely drug-resistant/colistin-susceptible Pseudomonas aeruginosa isolate 101885 after 18 hrs by microtiter dilution assay; conditions: isolate 101885, 18 h; outline: as §1
Pseudomonas aeruginosa [4] = test: Antibacterial activity against multidrug/extremely drug-resistant/colistin-susceptible Pseudomonas aeruginosa isolate P259-96918 after 18 hrs by microtiter dilution assay; conditions: isolate P259-96918, 18 h; outline: as §1
Pseudomonas aeruginosa [5] = test: Antibacterial activity against multidrug/extremely drug-resistant/colistin-susceptible Pseudomonas aeruginosa isolate P262-101856 after 18 hrs by microtiter dilution assay; conditions: isolate P262-101856, 18 h; outline: as §1
Pseudomonas aeruginosa [6] = test: Antibacterial activity against multidrug/extremely drug-resistant/colistin-susceptible Pseudomonas aeruginosa isolate P264-104354 after 18 hrs by microtiter dilution assay; conditions: isolate P264-104354, 18 h; outline: as §1
Pseudomonas aeruginosa [7] = test: Antibacterial activity against multidrug/extremely drug-resistant/colistin-resistant Pseudomonas aeruginosa isolate 91433 after 18 hrs by microtiter dilution assay; conditions: isolate 91433, 18 h; outline: as §1
Pseudomonas aeruginosa [8] = test: Antibacterial activity against multidrug/extremely drug-resistant/colistin-resistant Pseudomonas aeruginosa isolate 101243 after 18 hrs by microtiter dilution assay; conditions: isolate 101243, 18 h; outline: as §1
Staphylococcus aureus [9] = test: Antibacterial activity against Staphylococcus aureus ATCC 29213 after 18 hrs by microtiter dilution assay; conditions: ATCC 29213, 18 h; outline: as §1
Staphylococcus aureus [10] = test: Antibacterial activity against methicillin resistant Staphylococcus aureus ATCC 33592 after 18 hrs by microtiter dilution assay; conditions: ATCC 33592, 18 h; outline: as §1
[11] = test system: Staphylococcus epidermidis; test: Antibacterial activity against methicillin-susceptible Staphylococcus epidermidis isolate CANWARD-2008 81388 after 18 hrs by microtiter dilution assay; conditions: isolate CANWARD-2008 81388, 18 h; outline: as §1
[12] = test system: Staphylococcus epidermidis; test: Antibacterial activity against methicillin-resistant Staphylococcus epidermidis isolate CAN-ICU 61589 after 18 hrs by microtiter dilution assay; conditions: isolate CAN-ICU 61589, 18 h; outline: as §1
Enterococcus faecalis = test: Antibacterial activity against Enterococcus faecalis ATCC 29212 after 18 hrs by microtiter dilution assay; conditions: ATCC 29212, 18 h
Outline: (§2)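 Broth microdilution per CLSI. Overnight culture adjusted to 0.5 McFarland in saline, diluted 1:50 in Mueller-Hinton broth, and added to an equal volume of 2-fold serial compound dilutions in MHB. Incubated 18 h at 37 °C. MIC taken as the lowest concentration with no visible growth.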

Enterococcus faecium = test: Antibacterial activity against Enterococcus faecium ATCC 27270 after 18 hrs by microtiter dilution assay; conditions: ATCC 27270, 18 h; outline: as §2
Streptococcus pneumoniae = test: Antibacterial activity against Streptococcus pneumoniae ATCC 49619 after 18 hrs by microtiter dilution assay; conditions: ATCC 49619, 18 h; outline: as §2
Escherichia coli [13] = test: Antibacterial activity against Escherichia coli ATCC 25922 after 18 hrs by microtiter dilution assay; conditions: ATCC 25922, 18 h; outline: as §1
Escherichia coli [14] = test: Antibacterial activity against gentamicin-resistant Escherichia coli isolate CAN-ICU 61714 after 18 hrs by microtiter dilution assay; conditions: isolate CAN-ICU 61714, 18 h; outline: as §1
Escherichia coli [15] = test: Antibacterial activity against amikacin-resistant Escherichia coli isolate CAN-ICU 63074 after 18 hrs by microtiter dilution assay; conditions: isolate CAN-ICU 63074, 18 h; outline: as §1
Escherichia coli [16] = test: Antibacterial activity against gentamicin/tobramycin/ciprofloxacin-resistant Escherichia coli isolate CANWARD-2011 97615 harboring AAC3-2A after 18 hrs by microtiter dilution assay; conditions: isolate CANWARD-2011 97615, 18 h; outline: as §1
Pseudomonas aeruginosa [17] = test: Antibacterial activity against Pseudomonas aeruginosa ATCC 27853 after 18 hrs by microtiter dilution assay; conditions: ATCC 27853, 18 h; outline: as §2
Pseudomonas aeruginosa [18] = test: Antibacterial activity against gentamicin-resistant Pseudomonas aeruginosa isolate CAN-ICU 62308 after 18 hrs by microtiter dilution assay; conditions: isolate CAN-ICU 62308, 18 h; outline: as §1
Pseudomonas aeruginosa [19] = test: Antibacterial activity against gentamicin/tobramycin-resistant Pseudomonas aeruginosa isolate CANWARD-2011 96846 after 18 hrs by microtiter dilution assay; conditions: isolate CANWARD-2011 96846, 18 h; outline: as §1
[20] = test system: Stenotrophomonas maltophilia; test: Antibacterial activity against Stenotrophomonas maltophilia isolate CAN-ICU 62584 after 18 hrs by microtiter dilution assay; conditions: isolate CAN-ICU 62584, 18 h; outline: as §2
Acinetobacter baumannii = test: Antibacterial activity against Acinetobacter baumannii isolate CAN-ICU 63169 after 18 hrs by microtiter dilution assay; conditions: isolate CAN-ICU 63169, 18 h; outline: as §2
Klebsiella pneumoniae = test: Antibacterial activity against Klebsiella pneumoniae ATCC 13883 after 18 hrs by microtiter dilution assay; conditions: ATCC 13883, 18 h; outline: as §2
Pseudomonas aeruginosa [21] = test: Synergistic antibacterial activity against Pseudomonas aeruginosa PAO1 after 18 hrs in presence of minocycline by checkerboard assay
Outline: (§3)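 Checkerboard in MHB: antibiotic diluted along one axis and adjuvant along the other (10 × 7 matrix). Inoculum was a 1:50 dilution in MHB of a 0.5 McFarland saline suspension; incubated 18 h at 37 °C. Each FIC = concentration in the no-growth well divided by the MIC alone; FIC index = sum of both FICs. ≤0.5 synergy, 0.5–4 no interaction, ≥4 antagonism.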

Pseudomonas aeruginosa [22] = test: Synergistic antibacterial activity against Pseudomonas aeruginosa PAO1 after 18 hrs in presence of rifampicin by checkerboard assay; outline: as §3

Row | Compound | MIC (Pseudomonas aeruginosa [1]; PAO1, 18 h) | MIC (Pseudomonas aeruginosa [2]) | MIC (Pseudomonas aeruginosa [3]) | MIC (Pseudomonas aeruginosa [4]) | MIC (Pseudomonas aeruginosa [5]) | MIC (Pseudomonas aeruginosa [6]) | MIC (Pseudomonas aeruginosa [7]) | MIC (Pseudomonas aeruginosa [8]) | MIC [12] | other results
1 | O=C(N[C@H](CO)[C@H](O)c1ccc([N+](=O)[O-])cc1)C(Cl)Cl [CHLORAMPHENICOL] | 64 µg/mL (≈ 198 µM) | > 512 µg/mL | 512 µg/mL (≈ 1580 µM) | 512 µg/mL (≈ 1580 µM) | 1020 µg/mL (≈ 3170 µM) | 1020 µg/mL (≈ 3170 µM) | 16 µg/mL (≈ 49.5 µM) | 4 µg/mL (≈ 12.4 µM) |  | 
2 | CC[C@H]1OC(=O)[C@H](C)[C@@H](O[C@H]2C[C@@](C)(OC)[C@@H](O)[C@H](C)O2)[C@H](C)[C@@H](O[C@@H]2O[C@H](C)C[C@H](N(C)C)[C@H]2O)[C@](C)(O)C[C@@H](C)C(=O)[C@H](C)[C@@H](O)[C@]1(C)O [ERYTHROMYCIN] | 256 µg/mL (≈ 349 µM) | 256 µg/mL (≈ 349 µM) | 256 µg/mL (≈ 349 µM) | 256 µg/mL (≈ 349 µM) | 1020 µg/mL (≈ 1400 µM) | 256 µg/mL (≈ 349 µM) | 512 µg/mL (≈ 698 µM) | 1020 µg/mL (≈ 1400 µM) |  | 
3 | Cl.Cl.Cl.Cl.Cl.Cl.Cl.NCCCC[C@H](N)C(=O)N(CCCCO[C@@H]1[C@@H](O[C@H]2O[C@H](CO)[C@@H](O)[C@H](N)[C@H]2O)[C@H](N)C[C@H](N)[C@H]1O[C@H]1O[C@H](CN)[C@@H](O)C[C@H]1N)Cc1c2ccccc2c(Cl)c2ccccc12 | > 512 µg/mL | > 512 µg/mL | 256 µg/mL | > 512 µg/mL | > 512 µg/mL | > 512 µg/mL | 32 µg/mL | 256 µg/mL | 32 µg/mL | MIC (Staphylococcus aureus [9]): 64 µg/mL; MIC (Staphylococcus aureus [10]): 64 µg/mL; MIC [11]: 16 µg/mL; MIC (Enterococcus faecalis): > 128 µg/mL; MIC (Enterococcus faecium): > 128 µg/mL; MIC (Streptococcus pneumoniae): > 128 µg/mL; MIC (Escherichia coli [13]): 32 µg/mL; MIC (Escherichia coli [14]): 64 µg/mL; MIC (Escherichia coli [15]): 64 µg/mL; MIC (Escherichia coli [16]): 64 µg/mL; MIC (Pseudomonas aeruginosa [17]): > 128 µg/mL; MIC (Pseudomonas aeruginosa [18]): 64 µg/mL; MIC (Pseudomonas aeruginosa [19]): > 128 µg/mL; MIC [20]: > 128 µg/mL; MIC (Acinetobacter baumannii): > 128 µg/mL; MIC (Klebsiella pneumoniae): 128 µg/mL; Activity (Pseudomonas aeruginosa [21]): inactive; Activity (Pseudomonas aeruginosa [22]): inactive
4 | C[C@@H](O)[C@H]1C(=O)N2C(C(=O)O)=C(S[C@@H]3CN[C@H](C(=O)N(C)C)C3)[C@H](C)[C@H]12 [MEROPENEM] | 0.5 µg/mL (≈ 1.3 µM) |  |  |  |  |  |  |  |  | 
5 | GENTAMICIN |  |  |  |  |  |  |  |  |  | MIC (Pseudomonas aeruginosa [1]): 1 µg/mL
6 | Cl.Cl.Cl.Cl.Cl.Cl.Cl.NCCCC[C@H](N)C(=O)N(CCCCCCCCOC1[C@@H](O[C@H]2O[C@H](CO)[C@@H](O)[C@H](N)[C@H]2O)[C@H](N)C[C@H](N)[C@H]1O[C@H]1O[C@H](CN)[C@@H](O)C[C@H]1N)Cc1c2ccccc2c(Cl)c2ccccc12 (single isomer, unassigned) | 128 µg/mL | 512 µg/mL | 64 µg/mL | 512 µg/mL | 128 µg/mL | 256 µg/mL | 8 µg/mL | 32 µg/mL | 8 µg/mL | MIC (Staphylococcus aureus [9]): 16 µg/mL; MIC (Staphylococcus aureus [10]): 16 µg/mL; MIC [11]: 8 µg/mL; MIC (Enterococcus faecalis): 64 µg/mL; MIC (Enterococcus faecium): 16 µg/mL; MIC (Streptococcus pneumoniae): 128 µg/mL; MIC (Escherichia coli [13]): 16 µg/mL; MIC (Escherichia coli [14]): 32 µg/mL; MIC (Escherichia coli [15]): 128 µg/mL; MIC (Escherichia coli [16]): 32 µg/mL; MIC (Pseudomonas aeruginosa [17]): > 128 µg/mL; MIC (Pseudomonas aeruginosa [18]): 16 µg/mL; MIC (Pseudomonas aeruginosa [19]): 64 µg/mL; MIC [20]: > 128 µg/mL; MIC (Acinetobacter baumannii): > 128 µg/mL; MIC (Klebsiella pneumoniae): > 128 µg/mL; Activity (Pseudomonas aeruginosa [21]): Active; Activity (Pseudomonas aeruginosa [22]): Active
7 | CC(C)(O/N=C(\C(=O)N[C@@H]1C(=O)N2C(C(=O)[O-])=C(C[n+]3ccccc3)CS[C@H]12)c1csc(N)n1)C(=O)O [CEFTAZIDIME] | 2 µg/mL (≈ 3.66 µM) | 8 µg/mL (≈ 14.6 µM) | 8 µg/mL (≈ 14.6 µM) | 512 µg/mL (≈ 937 µM) | 16 µg/mL (≈ 29.3 µM) | 64 µg/mL (≈ 117 µM) | 256 µg/mL (≈ 468 µM) | 64 µg/mL (≈ 117 µM) | > 32 µg/mL | 
8 | COc1cc(Cc2cnc(N)nc2N)cc(OC)c1OC [TRIMETHOPRIM] | 256 µg/mL (≈ 882 µM) | 256 µg/mL (≈ 882 µM) | > 512 µg/mL | 512 µg/mL (≈ 1760 µM) | > 1020 µg/mL | 256 µg/mL (≈ 882 µM) | 512 µg/mL (≈ 1760 µM) | 1020 µg/mL (≈ 3530 µM) |  | 
